ERa coact pot = enhances coactivator binding to human estrogen receptor alpha; 1.3% of 86,000 active; TR-FRET ERalpha-LBD/SRC-Cy5 coactivator binding, 2 h; 100 = basal binding, no effect; coactivator binding (% of control), % at 25.6 µM; in the data active = activity above about 200%;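 also: binding measured in presence of low estradiol as agonist stimulus; 0% = peptide alone without receptor and 100% = receptor with peptide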
RORa activator = RORA (human) activation | P35398 | CHO-K1 Gal4-RORA LBD luciferase reporter, luminescence; percent increase over mock-subtracted basal signal | activation, % at 10 µM | 1.5% of 65,000 active | AID 560;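 active = activation above the mean of all tested compounds plus 3 SD, cut at about 49% in these data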;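 also: 0% = DMSO-treated RORA cells and 100% = added signal equal to DMSO minus mock-transfected cells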
ERb SRC1 inh = blocks coactivator binding to human estrogen receptor beta; TR-FRET ER-beta LBD / SRC1-Cy5 peptide binding; receptor agonist-loaded with 1 µM estradiol; inhibition, % at 25.6 µM; 1.3% of 86,000 active;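 active = compounds whose percent inhibition of the receptor-coactivator binding signal exceeds about 50% in the single-dose screen, limit read from the data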;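 also: 0% = receptor plus peptide wells without compound and 100% = peptide-only wells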
Pyk2 oligo antag = antagonists of human Pyk2 oligomerization. Q14289. Q293 cells, Pyk2 FERM NanoBiT luminescence; stronger effect = lower value. z-score (the deposit names both 25 µM and 10 µM). 0.83% of 99,000 active. AID 1347419;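 active = Z-score of -3 or lower, scaled per plate to the spread of control and sample wells; inactive = z-score above -3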;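 also: negative z-score means lost luminescence so less FERM oligomerization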
Target sequence (Q14289 whole entry, looked up): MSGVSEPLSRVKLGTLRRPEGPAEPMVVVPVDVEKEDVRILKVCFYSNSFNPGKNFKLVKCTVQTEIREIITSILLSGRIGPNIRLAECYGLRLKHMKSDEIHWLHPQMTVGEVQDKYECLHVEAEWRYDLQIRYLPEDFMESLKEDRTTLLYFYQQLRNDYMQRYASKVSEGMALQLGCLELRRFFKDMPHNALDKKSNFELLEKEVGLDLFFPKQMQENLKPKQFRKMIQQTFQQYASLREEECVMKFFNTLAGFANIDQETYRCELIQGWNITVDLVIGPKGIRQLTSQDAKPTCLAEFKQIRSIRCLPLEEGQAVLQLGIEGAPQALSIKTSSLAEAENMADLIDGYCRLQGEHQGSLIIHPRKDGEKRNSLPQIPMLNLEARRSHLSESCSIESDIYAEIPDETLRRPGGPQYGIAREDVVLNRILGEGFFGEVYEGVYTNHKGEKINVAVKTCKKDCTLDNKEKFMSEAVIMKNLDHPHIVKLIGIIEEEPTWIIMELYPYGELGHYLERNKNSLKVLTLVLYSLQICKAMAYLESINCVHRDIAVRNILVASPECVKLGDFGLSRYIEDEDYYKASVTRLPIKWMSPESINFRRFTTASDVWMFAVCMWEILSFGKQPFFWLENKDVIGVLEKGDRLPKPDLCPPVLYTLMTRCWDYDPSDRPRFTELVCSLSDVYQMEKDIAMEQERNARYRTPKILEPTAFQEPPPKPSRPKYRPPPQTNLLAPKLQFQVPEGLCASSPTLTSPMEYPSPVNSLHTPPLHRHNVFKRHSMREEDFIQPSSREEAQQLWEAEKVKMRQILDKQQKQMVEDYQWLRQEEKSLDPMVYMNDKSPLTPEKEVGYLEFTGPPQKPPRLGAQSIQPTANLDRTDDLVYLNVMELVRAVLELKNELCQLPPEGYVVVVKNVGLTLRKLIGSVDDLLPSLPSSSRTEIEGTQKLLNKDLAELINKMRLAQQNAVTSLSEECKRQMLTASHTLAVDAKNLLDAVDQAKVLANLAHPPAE
SF-1 act = SF-1 (human) activation. CHO-K1 Gal4-SF-1 LBD luciferase reporter; % increase over DMSO SF-1-specific signal. AID 522. 1.9% of 65,000 active. activation, % at 10 µM. Q13285;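 active = activation above the mean activation of all tested compounds plus 3 SD, cut at about 50% in these data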
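Assay system: CHO-K1 cells co-transfected with Gal4 DBD–human SF-1 LBD, 5xGal4 luciferase reporter / Input: 4,000 cells per well / Incubation: 20 h compound exposure at 37 °C after 1 h cell settling / Detection: SteadyLite luciferase luminescence / Control set: DMSO negative control and −SF1 background wells / Replication: one test per compound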
ERa coact inh = blocks coactivator binding to human estrogen receptor alpha; TR-FRET ER-alpha LBD / SRC-1 peptide, estradiol-bound; inhibition, % at 25.6 µM; 1.7% of 86,000 active; in the data active = inhibition above about 50%;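 also: 0% = receptor plus peptide control and 100% = peptide only without receptor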
Active calls of the source: *; [ ] = remark or other dose. Most compounds without a hit are left out; they make up all but 4.8% or so of the library.

How did Cn1c(Sc2ccc(C(F)(F)F)cc2[N+](=O)[O-])nnc1-c1ccccc1 do in these assays?
Pyk2 oligo antag: 0.86

What do the screens show for `CC(=O)Nc1ccc2ccccc2c1`?
ERa coact pot: 104; ERb SRC1 inh: 0; Pyk2 oligo antag: 1.1; ERa coact inh: 4

Results for CCCn1nnc(NC(=O)c2cccc(OCC(C)C)c2)n1 ?
ERa coact pot: 98; RORa activator: 12; ERb SRC1 inh: 8; Pyk2 oligo antag: -0.05; SF-1 act: 4; ERa coact inh: 0

What do the screens show for `Nc1nc(-n2cnnc2)nn1-c1ccccc1`?
ERa coact pot: 97; RORa activator: 3; ERb SRC1 inh: 1; Pyk2 oligo antag: 2.3; SF-1 act: -8; ERa coact inh: -9

How did COc1ccc(-c2cc(C(F)(F)F)nc(SCC(=O)Nc3sc4c(c3C#N)CCC4)n2)cc1 do in these assays?
Pyk2 oligo antag: 0.62

What do the screens show for `O=C(c1ccco1)N1CCN(CC(O)Cn2c3ccccc3c3ccccc32)CC1` (configuration not stated)?
ERa coact pot: 111; RORa activator: -4; ERb SRC1 inh: -5; Pyk2 oligo antag: 0.76; SF-1 act: 5; ERa coact inh: -2

Results for O=C(Nc1cnc2ccccc2c1)c1ccncc1 ?
ERa coact pot: 132; RORa activator: 74*; ERb SRC1 inh: -5; SF-1 act: 30; ERa coact inh: -11

Results for CC1(C)CC(=O)c2cnc(NCC3CCCO3)nc2C1 (configuration not stated) ?
ERa coact pot: 106; RORa activator: -23; ERb SRC1 inh: 24; Pyk2 oligo antag: 0.45; SF-1 act: 4; ERa coact inh: 55*

How did c1ccn2c(SCc3cn4ccsc4n3)nnc2c1 do in these assays?
ERa coact pot: 103; RORa activator: 61*; ERb SRC1 inh: -2; Pyk2 oligo antag: 0.29; SF-1 act: 71*; ERa coact inh: -8

How did COc1ccc(C2=NOC(CN3C(=O)c4ccccc4S3(=O)=O)C2)cc1 (configuration not stated) do in these assays?
ERa coact pot: 92; RORa activator: 35; ERb SRC1 inh: -12; Pyk2 oligo antag: -0.25; SF-1 act: 67*; ERa coact inh: -16

How did CC1(C)Cc2nc3sc4c(=O)[nH]cnc4c3cc2CS1 do in these assays?
ERa coact pot: 77; RORa activator: 12; ERb SRC1 inh: 3; Pyk2 oligo antag: -0.77; SF-1 act: 63*; ERa coact inh: 13

How did O=c1oc2ccccc2cc1-c1csc(NN=C2CCCCC2)n1 do in these assays?
Pyk2 oligo antag: -0.11

Results for CCc1cc2cc(C(=O)Nc3ccc(F)cc3)sc2s1 ?
ERa coact pot: 308*[fluorescence artefact?]; ERb SRC1 inh: 49; Pyk2 oligo antag: 1.7; ERa coact inh: 37

Results for COc1cccc2c(=O)n(CC(=O)N3CCCCC3)ccc12 ?
ERa coact pot: 80; ERb SRC1 inh: 0; ERa coact inh: 3

What do the screens show for `Cc1cc2n(c1)CCn1c(C)ccc1-2`?
ERa coact pot: 9; RORa activator: -8; ERb SRC1 inh: 52*; SF-1 act: -5; ERa coact inh: 91*[fluorescence artefact?]

What do the screens show for `COc1cc(/C=C/C(=O)OCC(=O)NCC2CCCO2)ccc1OCC#N` (configuration not stated)?
Pyk2 oligo antag: 1.8

How did COC(=O)C1=C(C)N(Cc2ccc(C)cc2)C(=O)C1 do in these assays?
Pyk2 oligo antag: 0.38

What do the screens show for `COc1ccc(Cl)cc1N(CC(=O)NC(C(C)C)C(C)C)S(C)(=O)=O`?
Pyk2 oligo antag: 1.1

How did Nn1c(SCC(=O)N2CCOCC2)nnc1-c1ccccc1Cl do in these assays?
ERa coact pot: 113; ERb SRC1 inh: 0; Pyk2 oligo antag: -0.34; ERa coact inh: -4

How did CN(C)c1ccc(N2CN=C3SCC(=O)N3C2)cc1 do in these assays?
ERa coact pot: 92; ERb SRC1 inh: 86*[fluorescence artefact?]; Pyk2 oligo antag: -0.79; ERa coact inh: 20

How did CCCCNC(=O)c1ccc(S(=O)(=O)c2ccc(Cl)cc2)c(NC(C)=O)c1 do in these assays?
ERa coact pot: 97; ERb SRC1 inh: -2; Pyk2 oligo antag: -0.07; ERa coact inh: 9

How did NC(=O)CSc1ncnc2c1oc1ccccc12 do in these assays?
ERa coact pot: 70; RORa activator: -4; ERb SRC1 inh: 11; SF-1 act: 27; ERa coact inh: 14

Results for Clc1ccc(-c2nnc3sc(-c4ccc(Br)o4)nn23)cc1 ?
ERa coact pot: 144; RORa activator: -9; ERb SRC1 inh: 56*[fluorescence artefact?]; Pyk2 oligo antag: 0.85; SF-1 act: -27; ERa coact inh: 56*[fluorescence artefact?]

Results for Cc1cc(C)cc(OCc2nc3ncc(Br)cc3[nH]2)c1 ?
ERa coact pot: 333*[fluorescence artefact?]; ERb SRC1 inh: 42; Pyk2 oligo antag: -0.01; ERa coact inh: 57*

Results for CC(=O)Nc1nc(COc2ccccc2)cs1 ?
ERa coact pot: 116; RORa activator: 51*; ERb SRC1 inh: -4; Pyk2 oligo antag: 1; SF-1 act: 38; ERa coact inh: -10

What do the screens show for `CCCCOc1ccc(-c2c(C#N)c(N)nc(SCC(N)=O)c2C#N)cc1`?
ERa coact pot: 271*[fluorescence artefact?]; RORa activator: 3; ERb SRC1 inh: 41; Pyk2 oligo antag: -0.36; SF-1 act: -7; ERa coact inh: 42

What do the screens show for `CCCc1nc2oc3cc(OC)ccc3c(=O)c2c(=O)n1Cc1ccco1`?
ERa coact pot: 56; RORa activator: 10; ERb SRC1 inh: 41; Pyk2 oligo antag: -0.34; SF-1 act: -16; ERa coact inh: 50

How did Cc1cc([N+](=O)[O-])c2[nH]c(C(=O)N/N=C/c3ccccc3C(=O)O)c(-c3ccccc3)c2c1 do in these assays?
Pyk2 oligo antag: -3*

Results for O=C(NCc1ccccc1)NC(=O)c1ccccc1 ?
ERa coact pot: 109; RORa activator: 3; ERb SRC1 inh: -7; Pyk2 oligo antag: 0.67; SF-1 act: 23; ERa coact inh: 0

How did CCC(=O)Nc1ccc(NC(=O)CSc2nnnn2-c2cccnc2)cc1C do in these assays?
Pyk2 oligo antag: 1.6

Results for Nn1c(SCC(=O)NC(=O)NCc2ccccc2)nnc1C1CC1 ?
ERa coact pot: 118; RORa activator: -15; ERb SRC1 inh: 81*[fluorescence artefact?]; Pyk2 oligo antag: -0.32; SF-1 act: 5; ERa coact inh: -6

Bioassay records (PubChem BioAssay)
